# Tests used:
# [1] = tested on: Streptococcus pneumoniae; assay: Bactericidal activity against penicillin-susceptible Streptococcus pneumoniae PU09 harboring mef gene; format: functional
# How it was run: (§1)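 Bacteria were exposed to 1- to 8-fold their MIC of test sample, then transferred to fresh culture medium without antibacterial compound and incubated for the required time. Colonies were then counted. MBC is the lowest concentration giving a reduction in colony number of >3 Log₁₀.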
# [2] = tested on: Escherichia coli; assay: Antibacterial activity against NDM-1 producing Escherichia coli […] assessed as reduction in microbial growth; format: functional
# [3] = tested on: Enterococcus faecalis; assay: Antibacterial activity against vancomycin-susceptible Enterococcus faecalis ATCC 29212 assessed as reduction in microbial growth; format: functional
# [4] = tested on: Shigella; assay: Antibacterial activity against Shigella ATCC 12022 assessed as reduction in microbial growth; format: functional
# [5] = tested on: Staphylococcus aureus; assay: Antibacterial activity against methicillin-susceptible Staphylococcus aureus ATCC 29213 assessed as reduction in microbial growth; format: functional
# [6] = tested on: Staphylococcus aureus; assay: Antibacterial activity against MLSB/methicillin-resistant Staphylococcus aureus 15B196 assessed as reduction in microbial growth; format: functional
# [7] = tested on: Staphylococcus aureus; assay: Antibacterial activity against methicillin-resisitant Staphylococcus aureus 16-30 assessed as reduction in microbial growth; format: functional
# [8] = tested on: Enterobacter cloacae; assay: Antibacterial activity against Enterobacter cloacae ATCC 43560 assessed as reduction in microbial growth; format: functional
# [9] = tested on: Haemophilus influenzae; assay: Antibacterial activity against azithromycin-susceptible Haemophilus influenzae ATCC 49247 assessed as reduction in microbial growth; format: functional
# [10] = tested on: Staphylococcus aureus; assay: Ratio of MBC to MIC against MLSB/methicillin/ciprofloxacin-resistant Staphylococcus aureus PU32 harboring ermA gene; format: functional
# [11] = tested on: Haemophilus influenzae; assay: Ratio of MBC to MIC against azithromycin-susceptible Haemophilus influenzae ATCC 49247; format: functional
# [12] = tested on: Streptococcus pneumoniae; assay: Antibacterial activity against penicillin-susceptible Streptococcus pneumoniae PU09 harboring mef gene assessed as reduction in microbial growth; format: functional
# [13] = tested on: Klebsiella pneumoniae; assay: Antibacterial activity against NDM-1 producing Klebsiella pneumoniae ATCC BAA-2146 assessed as reduction in microbial growth; format: functional
# [14] = tested on: Staphylococcus aureus; assay: Bactericidal activity against MLSB/methicillin/ciprofloxacin-resistant Staphylococcus aureus PU32 harboring ermA gene; format: functional; how it was run: as §1
# [15] = tested on: Streptococcus pneumoniae; assay: Bactericidal activity against MLSB-resistant Streptococcus pneumoniae 07P390 harboring ermB gene assessed as reduction in microbial growth; format: functional; how it was run: as §1
# [16] = tested on: Streptococcus pneumoniae; assay: Antibacterial activity against Erythromycin-susceptible Streptococcus pneumoniae ATCC 49619 assessed as reduction in microbial growth; format: functional
# [17] = tested on: Streptococcus pneumoniae; assay: Ratio of MBC to MIC against MLSB-resistant Streptococcus pneumoniae 07P390 harboring ermB; format: functional
# [18] = tested on: Staphylococcus epidermidis; assay: Antibacterial activity against methicillin-resistant Staphylococcus epidermidis 16-5 assessed as reduction in microbial growth; format: functional
# [19] = tested on: Pseudomonas aeruginosa; assay: Antibacterial activity against Pseudomonas aeruginosa ATCC 27853 assessed as reduction in microbial growth; format: functional
# [20] = tested on: Enterococcus faecium; assay: Antibacterial activity against vancomycin-resistant Enterococcus faecium ATCC 700221 assessed as reduction in microbial growth
# [21] = tested on: Staphylococcus epidermidis; assay: Antibacterial activity against methicillin-susceptible Staphylococcus epidermidis ATCC 12228 assessed as reduction in microbial growth; format: functional
# [22] = tested on: Klebsiella pneumoniae; assay: Antibacterial activity against ESBL producing Klebsiella pneumoniae 16-14 assessed as reduction in microbial growth; format: functional
# [23] = tested on: Staphylococcus aureus; assay: Antibacterial activity against MLSB/methicillin/ciprofloxacin-resistant Staphylococcus aureus PU32 harboring ermA gene assessed as reduction in microbial growth; format: functional
# [24] = tested on: Escherichia coli; assay: Antibacterial activity against ESBL positive Escherichia coli 16-1 assessed as reduction in microbial growth; format: functional
# [25] = tested on: Streptococcus pneumoniae; assay: Ratio of MBC to MIC against Erythromycin-susceptible Streptococcus pneumoniae ATCC 49619; format: functional
# [26] = tested on: Klebsiella aerogenes; assay: Antibacterial activity against Enterobacter aerogenes ATCC 13048 assessed as reduction in microbial growth; format: functional
# [27] = tested on: Acinetobacter baumannii; assay: Antibacterial activity against Acinetobacter baumannii ATCC 19606 assessed as reduction in microbial growth; format: functional; conditions: ATCC 19606 = CIP 70.34 = JCM 6841
# [28] = tested on: Streptococcus pneumoniae; assay: Antibacterial activity against MLSB-resistant Streptococcus pneumoniae 07P390 harboring ermB gene assessed as reduction in microbial growth; format: functional
# [29] = tested on: Streptococcus pneumoniae; assay: Ratio of MBC to MIC against penicillin-susceptible Streptococcus pneumoniae PU09; format: functional
# [30] = tested on: Escherichia coli; assay: Antibacterial activity against ESBL negative Escherichia coli 16-7 assessed as reduction in microbial growth; format: functional
# [31] = tested on: Streptococcus pneumoniae; assay: Bactericidal activity against Erythromycin-susceptible Streptococcus pneumoniae ATCC 49619; format: functional
# How it was run: (§2)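 Bacteria were exposed to 1- to 8-fold MIC of the sample, then transferred to fresh medium without antibacterial. After further incubation, colonies were counted. MBC was taken as the lowest concentration giving a >3 log10 reduction in colony number.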
# [32] = tested on: Haemophilus influenzae; assay: Bactericidal activity against azithromycin-susceptible Haemophilus influenzae ATCC 49247; format: functional; how it was run: as §2
# [33] = tested on: Staphylococcus aureus; assay: Bactericidal activity against MLSB/methicillin-resistant Staphylococcus aureus 15B196; format: functional; how it was run: as §1
# [34] = tested on: Staphylococcus aureus; assay: Ratio of MBC to MIC against MLSB/methicillin-resistant Staphylococcus aureus 15B196; format: functional
# [35] = tested on: Haemophilus influenzae; assay: Antibacterial activity against azithromycin-susceptible Haemophilus influenzae ATCC 49247 assessed as reduction in microbial growth relative to ciprofloxacin; format: functional
# [36] = tested on: Streptococcus pyogenes; assay: Antibacterial activity against MLSB-resistant Streptococcus pyogenes 12-206 harboring ermA gene assessed as reduction in microbial growth; format: functional
# [37] = tested on: Staphylococcus aureus; assay: Antibacterial activity against MLSB/methicillin-resistant Staphylococcus aureus 15B196 assessed as reduction in microbial growth relative to ciprofloxacin; format: functional
# [38] = tested on: Staphylococcus aureus; assay: Antibacterial activity against MLSB/methicillin/ciprofloxacin-resistant Staphylococcus aureus PU32 harboring ermA gene assessed as reduction in microbial growth relative to ciprofloxacin; format: functional
# [39] = tested on: Escherichia coli; assay: Antibacterial activity against Escherichia coli JW5503-1 depletion of toIC efflux gene assessed as reduction in microbial growth; format: functional
# [40] = tested on: Escherichia coli; assay: Antibacterial activity against Escherichia coli JW5503-KanS depletion of toIC efflux gene assessed as reduction in microbial growth; format: functional
SMILES,MBC [1],MIC [6],MIC [9],Ratio [10],Ratio [11],MIC [12],MBC [14],MBC [15],MIC [16],Ratio [17],MIC [23],Ratio [25],MIC [28],Ratio [29],MBC [31],MBC [32],MBC [33],MIC [36],further results
CC[C@H]1OC(=O)[C@H](C)[C@@H](OC(=O)Cc2ccccn2)[C@H](C)[C@@H](O[C@@H]2O[C@H](C)C[C@H](N(C)C)[C@H]2O)[C@](C)(OC(=O)CCNCCCNc2cc3c(=O)c(C(=O)O)cn(C4CC4)c3cc2Cl)C[C@@H](C)CN(C)[C@H](C)[C@@H](O)[C@]1(C)O,1 µg/mL,> 256 µg/mL,16 µg/mL,>8,4,1 µg/mL,> 64 µg/mL,> 8 µg/mL,0.125 µg/mL,>8,8 µg/mL,1,1 µg/mL,1,0.125 µg/mL,64 µg/mL,,,MIC [2]: 64 µg/mL; MIC [3]: 8 µg/mL; MIC [4]: 16 µg/mL; MIC [5]: 8 µg/mL; MIC [7]: > 64 µg/mL; MIC [8]: 64 µg/mL; MIC [13]: > 64 µg/mL; MIC [18]: > 64 µg/mL; MIC [19]: > 64 µg/mL; MIC [20]: > 64 µg/mL; MIC [21]: 4 µg/mL; MIC [22]: 64 µg/mL; MIC [24]: 32 µg/mL; MIC [26]: 64 µg/mL; MIC [27]: > 64 µg/mL; MIC [30]: 64 µg/mL
CC[C@H]1OC(=O)[C@H](C)[C@@H](OC(=O)Cc2ccccn2)[C@H](C)[C@@H](O[C@@H]2O[C@H](C)C[C@H](N(C)C)[C@H]2O)[C@](C)(OC(=O)CCNCC/C=C/c2cnc3ccccc3c2)C[C@@H](C)CN(C)[C@H](C)[C@@H](O)[C@]1(C)O,1 µg/mL,64 µg/mL,8 µg/mL,4,2,1 µg/mL,8 µg/mL,> 32 µg/mL,0.125 µg/mL,>8,2 µg/mL,1,4 µg/mL,1,0.125 µg/mL,16 µg/mL,> 256 µg/mL,,Ratio [34]: >4
CC[C@H]1OC(=O)[C@H](C)[C@@H](O[C@H]2C[C@@](C)(OC)[C@@H](O)[C@H](C)O2)[C@H](C)[C@@H](O[C@@H]2O[C@H](C)C[C@H](N(C)C)[C@H]2O)[C@](C)(OC)C[C@@H](C)C(=O)[C@H](C)[C@@H](O)[C@]1(C)O [CLARITHROMYCIN],,≥ 16 µg/mL,16 µg/mL,,,8 µg/mL,,,,,64 µg/mL,,> 256 µg/mL,,,,,> 256 µg/mL,fold change (FC) [35]: 1768; fold change (FC) [37]: >57; fold change (FC) [38]: 0.11
O=C(O)c1cn(C2CC2)c2cc(N3CCNCC3)c(F)cc2c1=O [CIPROFLOXACIN],,0.5 µg/mL,,,,2 µg/mL,> 256 µg/mL,,2 µg/mL,,256 µg/mL,,2 µg/mL,,,0.008 µg/mL,0.5 µg/mL,0.5 µg/mL,MIC [39]: ≤ 0.064 µg/mL; MIC [40]: ≤ 0.064 µg/mL

# Source: ChEMBL document CHEMBL4680236, “Design, synthesis and structure-activity relationships of novel 15-membered macrolides: Quinolone/quinoline-containing sidechains tethered to the C-6 position of azithromycin acylides” (Eur J Med Chem, 2020)
